# Sampled rows, rich in hits. Any-hit rate of the full collection: about 1.4%.
# Yeast superoxide = yeast age-related superoxide inhibition as caloric restriction mimetic; S. cerevisiae aged cells, superoxide DHE fluorescence; hits give low values; superoxide response (% of plate mean), % at 10 µM; 330,000 tested, 0.18% active; AID 2690;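 active = superoxide response under a set limit, about three screen SD below normal, cut at about 65% in these data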;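 note: yeast aged for seven days with compound at 30 °C before DHE staining; 100% = average MFI of all compound-treated wells on the plate with controls excluded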
# IDE act = IDE (human) activation, cell-based; HEK cells, FAbeta-B cleavage, fluorescence polarization; 0% vehicle, 100% cell-free pure enzyme wells; 340,000 tested, 0.073% active; P14735; AID 493087; activation, % at 5.96 µM;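 active = activation above the mean of all tested compounds plus 3 SD, set per screening campaign, cut at about 17% in these data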
# Target sequence (P14735 whole entry, looked up): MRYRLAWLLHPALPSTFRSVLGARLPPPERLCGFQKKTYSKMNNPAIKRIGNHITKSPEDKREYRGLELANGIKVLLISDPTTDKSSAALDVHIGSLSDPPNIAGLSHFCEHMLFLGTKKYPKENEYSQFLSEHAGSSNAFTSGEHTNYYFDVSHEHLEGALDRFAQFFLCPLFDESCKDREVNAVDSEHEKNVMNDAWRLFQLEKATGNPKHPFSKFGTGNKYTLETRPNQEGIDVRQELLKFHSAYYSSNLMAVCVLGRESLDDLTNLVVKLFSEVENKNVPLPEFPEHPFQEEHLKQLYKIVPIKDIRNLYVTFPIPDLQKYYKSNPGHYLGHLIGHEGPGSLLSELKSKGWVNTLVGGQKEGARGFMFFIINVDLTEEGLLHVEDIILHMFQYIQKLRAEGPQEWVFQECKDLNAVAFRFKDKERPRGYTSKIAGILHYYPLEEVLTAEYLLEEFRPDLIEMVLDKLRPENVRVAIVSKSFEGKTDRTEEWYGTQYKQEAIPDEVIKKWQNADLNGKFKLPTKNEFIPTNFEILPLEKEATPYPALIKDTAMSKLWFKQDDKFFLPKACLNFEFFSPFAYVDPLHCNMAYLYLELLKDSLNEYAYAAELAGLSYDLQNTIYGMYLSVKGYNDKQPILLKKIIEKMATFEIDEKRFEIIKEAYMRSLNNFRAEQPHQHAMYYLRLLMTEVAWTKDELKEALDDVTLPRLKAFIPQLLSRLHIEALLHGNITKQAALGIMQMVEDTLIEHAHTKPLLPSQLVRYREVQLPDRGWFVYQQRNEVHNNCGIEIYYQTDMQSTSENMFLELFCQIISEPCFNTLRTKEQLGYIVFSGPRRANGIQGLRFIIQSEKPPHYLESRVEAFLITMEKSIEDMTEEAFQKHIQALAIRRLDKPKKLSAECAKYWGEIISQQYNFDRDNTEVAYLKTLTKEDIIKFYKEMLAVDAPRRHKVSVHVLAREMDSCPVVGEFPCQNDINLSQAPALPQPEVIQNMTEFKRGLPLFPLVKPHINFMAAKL
# HDAC3 inhib = inhibitors of human histone deacetylase 3. recombinant HDAC3, fluorogenic peptide/trypsin coupled, fluorescence. O15379. 320,000 tested, 0.15% active. inhibition, % at 8.3 µM; in the data active = inhibition above about 26%, passing the limit was not always enough
# Efflux pump inh = inhibitors of Candida antifungal efflux pumps expressed in yeast; S. cerevisiae Candida pump triplex, Nile Red efflux; inhibition, % at 10 µM; 330,000 tested, 0.44% active;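 active = plate passing quality check with inhibition over a set limit, or well fluorescence over plate mean plus 4 SD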;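 note: Nile Red retained in pooled yeast measured as flow cytometry median fluorescence; 0% = buffer negative control and 100% = Enniatin B positive control; higher means more Nile Red kept so more efflux inhibition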
# IDE inh = cellular human IDE inhibition | HEK cells, FAbetaB cleavage, fluorescence polarization | inhibition, % at 5.59 µM | 320,000 tested, 0.41% active;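 active = percent inhibition above the average of all tested compounds plus 3 SD, set per screening campaign, cut at about 16% in these data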;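 note: IDE supplied by intact live HEK cells; FP after avidin binding of uncleaved biotin substrate so inhibition keeps polarization high; 0% = DMSO wells and 100% = 60 µM reference IDE inhibitor Ii1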
# TbMetRS inhib = blocks T. brucei methionyl-tRNA synthetase activity. purified T. brucei MetRS, ATP depletion, Kinase-Glo luminescence. inhibition, % at 11.9 µM. 360,000 tested, 0.4% active. AID 624268;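 active = inhibition above a per-plate cutoff of the control wells' mean inhibition plus 3 SD, cut at about 5.5% in these data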;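 note: 0% = DMSO wells median and 100% = median of wells with control inhibitor compound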
#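 Material: T. brucei methionyl-tRNA synthetase, purified; reagent: substrates ATP, L-methionine and bulk Escherichia coli tRNA; dosing: 11.9 µM single point; timing: 15 min plus 2 h at 25 °C; detection: luminescence of leftover ATP; evaluation: % inhibition; control set: DMSO-only wells as low control; replicates: singlicate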
# Cmpd fluor yeast = flagged as fluorescent in efflux inhibitor counter-screen | 1,700 tested, 4% active | shares compounds with Efflux pump inh | S. cerevisiae AD/pABC3, compound fluorescence, flow cytometry | AID 588517 | fluorescence ratio to DMSO, % at 10 µM;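 active = fluorescence ratio to DMSO above its plate's cutoff, the plate mean ratio plus 5 SD, cut at about 210% in these data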;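 note: unstained yeast with no Nile Red so the signal is compound autofluorescence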
# CaMdr1 efflux inh = blocks the Candida albicans Mdr1 efflux pump in yeast. S. cerevisiae AD/CaMDR1, Nile Red efflux, flow cytometry. 1,700 tested, 1% active. inhibition, % at 10 µM. shares compounds with Efflux pump inh; in the data active = inhibition above about 26%;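 note: 0% = DMSO vehicle and 100% = reference inhibitor; higher means more Nile Red retained so more efflux inhibition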
# CaCdr2 efflux inh = Candida Cdr2 efflux pump inhibition | shares compounds with Efflux pump inh | S. cerevisiae AD/CaCDR2, Nile Red retention, flow cytometry | 1,700 tested, 4% active | Nile Red retention ratio vs DMSO, % at 10 µM; in the data active = Nile Red retention ratio vs DMSO above about 190%;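 note: higher ratio means more blocking of Cdr2 efflux of the dye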
# Cdr1 pump inh = Candida Cdr1 efflux pump inhibition | shares compounds with Efflux pump inh | S. cerevisiae AD/CaCDR1, Nile Red efflux, flow cytometry | inhibition, % at 10 µM | 1,700 tested, 1% active | AID 588522;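 active = inhibition above the screen-wide mean plus twice its standard deviation, cut at about 32% in these data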
# * marks the source's active call; other numbers are inactive results; . = not tested or not shown; + = active, no number.
SMILES,Yeast superoxide,IDE act,HDAC3 inhib,Efflux pump inh,IDE inh,TbMetRS inhib,Cmpd fluor yeast,CaMdr1 efflux inh,CaCdr2 efflux inh,Cdr1 pump inh
O=C(Oc1ccc(/C=N/NC(=O)c2ccccn2)cc1)c1ccc(Br)cc1,115,9,1,7.2*,5,0,101,0,102,0
CCOC(=O)c1ccccc1NC(=O)C1CC(=O)N(C2CCCCC2)C1 (stereo unspecified),101,1,-3,6.2*,-1,0,108,0,94,0
CCC(CNC(=O)c1c(C)nn(-c2ccccc2)c1Cl)c1ccccc1 (stereo unspecified),96,-3,10,0,-10,-1,.,.,.,.
COC(=O)c1ccc(N)c(N=CC2=C(O)CC(C)(C)CC2=O)c1,100,2,.,1.7*,-3,0,95,0,105,0
CCCc1nc2c3ccccc3ccn2c1Cc1ccccc1,.,.,.,.,.,-1,.,.,.,.
CC(C)Cn1nc(C(=O)Nc2nnc(C3CC3)s2)c2ccccc2c1=O,104,3,1,0.9*,-4,-1,113,0,116,0
COc1ccc(-n2c(Cc3cccn3C)nnc2SCC(=O)Nc2ccccc2F)cc1,103,-4,7,0,-1,-1,85,0,91,0
COC/C=C/C1=CC2=CC(=O)C(C)(OC(=O)c3cnc4ccccc4n3)C(=O)C2=CN1Cc1ccc(OC)cc1 (stereo unspecified),80,-4,4,0.6*,8,0,121,1,114,0
COc1cc(-c2cc(C(=O)Nc3ccc(O)cc3)c3ccccc3n2)cc(OC)c1OC,105,0,.,0,-1,-1,102,0,98,0
COc1cc2c(C(=O)N3CCN(c4cccc(Cl)c4)CC3)cn(C)c(=O)c2cc1OC,103,-6,7,0,3,0,.,.,.,.
COc1ccc2c(-c3cnc(N4CCOCC4)nc3)c(-c3ccc(S(C)(=O)=O)cc3)sc2c1,79,-5,-25,0,-2,0,.,.,.,.
CCOc1ccccc1NC(=S)NC1CC2CCC1C2 (stereo unspecified),133,2,2,1.1*,-5,-1,102,0,108,0
CCSc1cnc(-c2ccccc2)n1CC,99,4,-7,0.5*,3,-2,87,0,98,0
CC(=O)N1CCN(c2ccc(NC(=S)NC(=O)c3ccccc3)cc2)CC1,96,3,1,5.8*,-3,0,109,0,100,0
CC(C)(C)NS(=O)(=O)c1ccc(NC(=O)c2cc(-c3ccccc3)nc3ccccc23)cc1,107,0,1,0,-3,-1,.,.,.,.
Cc1noc(C)c1C(=O)N1CCC1(C)C(=O)NS(=O)(=O)Cc1cccc(Cl)c1 (stereo unspecified),.,.,.,.,.,0,.,.,.,.
O=C1c2cccc3c([N+](=O)[O-])ccc(c23)C(=O)N1c1ccc(Cl)cn1,91,-14,2,2.1*,14,0,265*,1,177,0
O=C(Cc1nc2ccccc2[nH]1)c1ccc(Cl)cc1,96,-4,5,0,2,1,.,.,.,.
CCOc1ccc(/C=C2\SC(=S)NC2=O)cc1OC,91,3,8,0,0,1,.,.,.,.
CCC(Cc1ccccc1)NC(=O)c1ccc2nc(N3CCOCC3)sc2c1 (stereo unspecified),111,1,4,2.1*,0,0,108,0,104,0
C/C(=N\Nc1nc(N)cc(Cl)n1)c1ccc(F)cc1,87,14,0,0.5*,4,-1,100,0,101,0
CC(=O)NC1=NC(=O)/C(=C/c2cc(C)n(-c3ccc(NC(C)=O)cc3)c2C)S1,115,-9,-3,1.4*,10,0,120,0,97,2
CCN(CC)c1ccc(/C=C/c2cccc[n+]2C)c(OC)c1,93,-36,20,21*,28*,-1,+,12,112,12
O=C(NCCC(=O)N1CCN(S(=O)(=O)c2ccccc2F)CC1)Nc1ccccc1,91,-1,0,0,4,0,.,.,.,.
COc1ccccc1C(NC(=O)C1CCN(CCc2ccc(Br)cc2)CC1)c1ccccn1 (stereo unspecified),.,.,.,.,.,0,.,.,.,.
SMILES,Yeast superoxide,IDE act,HDAC3 inhib,Efflux pump inh,IDE inh,TbMetRS inhib,Cmpd fluor yeast,CaMdr1 efflux inh,CaCdr2 efflux inh,Cdr1 pump inh
CN1CCN(C(=O)c2ccccc2-c2ccccc2C(=O)O)CC1,95,5,-7,6.7*,2,0,102,0,78,0
O=[N+]([O-])c1ccc(COc2ccc(-c3[nH]ncc3-c3ccc(Cl)cc3)c(O)c2)cc1,111,5,11,18*,1,-1,109,0,112,0
COc1ccc(C(=O)Nc2ccc(C3CC3(Cl)Cl)cc2)cc1 (stereo unspecified),127,3,3,0,5,1,.,.,.,.
Cc1ccc2nc(NC(=O)CSc3nc4ccccc4o3)sc2c1,107,0,-1,0.6*,-1,0,154,1,127,0
Cc1c(/C=N/NC(=O)c2cc(Br)ccc2O)c(=O)n(C)c(=O)n1C,98,3,-2,0.5*,1,0,105,1,102,0
COCCNC(=O)/C(C#N)=C/C(C)=C/c1ccccc1,73,-6,7,17*,-1,0,99,0,102,0
Cc1ccc(C)c(N2CCN(C(C(=O)NC3CCCC3)C(C)C)CC2)c1 (stereo unspecified),.,.,.,.,.,-1,.,.,.,.
CCc1ccc(-c2cc(C(=O)Nc3ccc(S(=O)(=O)NC(C)=O)cc3)c3ccccc3n2)cc1,96,-2,6,0,6,-2,104,0,97,0
O=C(Nc1ccc(Nc2ccccc2)cc1)C(Cl)Cl,104,-1,7,20*,0,0,118,0,112,0
COc1ccc(NS(=O)(=O)c2c(C)cc(C)cc2C)cc1,100,4,7,0,-4,-1,.,.,.,.
Cc1ccc2c(c1)C(=O)N1[C@H]3c4cc(Cl)ccc4OC[C@@H]3[C@H](c3ccccc3)[C@]1(C)C(=O)N2,94,1,6,0,6,0,100,0,99,0
Cc1ccc(CSC2=Nc3ccccc3C3=NC(CC(=O)NCc4ccco4)C(=O)N23)cc1 (stereo unspecified),100,5,4,0.6*,-5,0,99,0,114,0

# Compound activity from PubChem.
